Assay results: ChEMBL document CHEMBL1156597, “Structure-activity relationship of kahalalide F synthetic analogues” (J Med Chem, 2008)

Key:
DU-145 = experiment: Cytotoxicity against human DU145 cells after 48 hrs by SRB assay; type: functional, cell-based; settings: Homo sapiens, DU-145, 48 h; for CC50: read-out: LC50 (the source's name)
Outline: (§1)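 Cells grown in RPMI 1640 with 10% FBS and penicillin/streptomycin at 37 °C and 5% CO₂, trypsinized, then seeded at 5 × 10³/well. After 18 h drug-free attachment, samples in DMSO/EtOH/PBS (0.5:0.5:99) were added for 48 h continuous exposure. Cells were fixed with cold TCA (1 h, 4 °C) and stained with SRB (10 min). Tris-solubilized stain read at 490 nm. Triplicate wells, mean ± SD; GI₅₀ derived.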

[1] = Cytotoxicity against human IGROV cells after 48 hrs by SRB assay; type: functional; settings: for CC50: read-out: LC50 (the source's name); outline: as §1
[2] = Cytotoxicity against human IGROV-ET cells after 48 hrs by SRB assay; type: functional; settings: for GI50: read-out: GI50; for CC50: read-out: LC50 (the source's name); outline: as §1
SK-BR-3 = experiment: Cytotoxicity against human SKBR3 cells after 48 hrs by SRB assay; type: functional; settings: SK-BR-3, 48 h; for CC50: read-out: LC50 (the source's name); outline: as §1
SK-MEL-28 = experiment: Cytotoxicity against human SK-MEL-28 cells after 48 hrs by SRB assay; type: functional, cell-based; settings: Homo sapiens, SK-MEL-28, 48 h; for CC50: read-out: LC50 (the source's name); outline: as §1
A549 = experiment: Cytotoxicity against human A549 cells after 48 hrs by SRB assay; type: functional, cell-based; settings: Homo sapiens, A549, 48 h; outline: as §1
K562 = experiment: Cytotoxicity against human K562 cells after 48 hrs by SRB assay; type: functional; settings: K562, 48 h; for CC50: read-out: LC50 (the source's name); outline: as §1
PANC-1 = experiment: Cytotoxicity against human PANC1 cells after 48 hrs by SRB assay; type: functional; settings: PANC-1, 48 h; for CC50: read-out: LC50 (the source's name); outline: as §1
HT-29 = experiment: Cytotoxicity against human HT29 cells after 48 hrs by SRB assay; type: functional, cell-based; settings: Homo sapiens, HT-29, 48 h; for CC50: read-out: LC50 (the source's name); outline: as §1
LoVo [3] = experiment: Cytotoxicity against human LoVo cells after 48 hrs by SRB assay; type: functional; settings: for CC50: read-out: LC50 (the source's name)
LoVo [4] = experiment: Cytotoxicity against human doxorubicin resistant LoVo cells after 48 hrs by SRB assay; type: functional; settings: for CC50: read-out: LC50 (the source's name); outline: as §1
HeLa = experiment: Cytotoxicity against human HeLa cells after 48 hrs by SRB assay; type: functional; settings: for CC50: read-out: LC50 (the source's name); outline: as §1
[5] = Cytotoxicity against human HeLa-APL cells after 48 hrs by SRB assay; type: functional; outline: as §1

C/C=C1\NC(=O)[C@H](Cc2ccc(F)c(F)c2)NC(=O)[C@@H](C(C)C)NC(=O)[C@@H]([C@H](C)CC)NC(=O)[C@H](NC(=O)[C@H](NC(=O)[C@H](CCCN)NC(=O)[C@H]2CCCN2C(=O)[C@H](NC(=O)[C@@H](NC(=O)[C@@H](NC(=O)[C@H](NC(=O)CCCC(C)C)C(C)C)[C@@H](C)O)C(C)C)C(C)C)[C@H](C)CC)[C@H](C)OC(=O)[C@H](C(C)C)NC1=O
GI50 (DU-145): 131 nM | GI50 (DU-145; read-out: GI50): 43 nM | CC50 (DU-145): 243 nM | GI50 [1]: 86.8 nM | GI50 ([1]; read-out: GI50): 37.9 nM | CC50 [1]: 156 nM | TGI [2]: 76.7 nM | GI50 [2]: 47 nM | CC50 [2]: 515 nM | GI50 (SK-BR-3): 31.9 nM | GI50 (SK-BR-3; read-out: GI50): 30 nM | CC50 (SK-BR-3): 134 nM | GI50 (SK-MEL-28): 203 nM | GI50 (SK-MEL-28; read-out: GI50): 128 nM | CC50 (SK-MEL-28): 323 nM | GI50 (A549): 293 nM | LC50 (A549): 968 nM | GI50 (A549; read-out: GI50): 137 nM | GI50 (K562): 732 nM | TGI (K562): 1090 nM | CC50 (K562): 1610 nM | GI50 (PANC-1): 575 nM | TGI (PANC-1): 979 nM | CC50 (PANC-1): 1650 nM | GI50 (HT-29): 30.4 nM | TGI (HT-29): 28.7 nM | CC50 (HT-29): 90.4 nM | GI50 (LoVo [3]): 12.8 nM | TGI (LoVo [3]): 21.2 nM | CC50 (LoVo [3]): 25.9 nM | GI50 (LoVo [4]): 18.4 nM | TGI (LoVo [4]): 20.5 nM | CC50 (LoVo [4]): 52.8 nM | GI50 (HeLa): 98.1 nM | TGI (HeLa): 177 nM | CC50 (HeLa): 466 nM | GI50 [5]: 155 nM | LC50 (concentration giving 50% net cell kill) [5]: 271 nM | TGI [5]: 166 nM

C/C=C1\NC(=O)[C@H](Cc2ccc3ccccc3c2)NC(=O)[C@@H](C(C)C)NC(=O)[C@@H]([C@H](C)CC)NC(=O)[C@H](NC(=O)[C@H](NC(=O)[C@H](CCCN)NC(=O)[C@H]2CCCN2C(=O)[C@H](NC(=O)[C@@H](NC(=O)[C@@H](NC(=O)[C@H](NC(=O)CCCC(C)C)C(C)C)[C@@H](C)O)C(C)C)C(C)C)[C@H](C)CC)[C@H](C)OC(=O)[C@H](C(C)C)NC1=O
GI50 (DU-145): 116 nM | GI50 (DU-145; read-out: GI50): 50.9 nM | CC50 (DU-145): 224 nM | GI50 [1]: 37.2 nM | GI50 ([1]; read-out: GI50): 27.3 nM | CC50 [1]: 44.3 nM | TGI [2]: 60.4 nM | GI50 [2]: 46.4 nM | CC50 [2]: 120 nM | GI50 (SK-BR-3): 18.8 nM | GI50 (SK-BR-3; read-out: GI50): 21.7 nM | CC50 (SK-BR-3): 32.7 nM | GI50 (SK-MEL-28): 213 nM | GI50 (SK-MEL-28; read-out: GI50): 135 nM | CC50 (SK-MEL-28): 339 nM | GI50 (A549): 194 nM | LC50 (A549): 343 nM | GI50 (A549; read-out: GI50): 110 nM | GI50 (K562): 287 nM | TGI (K562): 679 nM | CC50 (K562): 1320 nM | GI50 (PANC-1): 606 nM | TGI (PANC-1): 909 nM | CC50 (PANC-1): 1370 nM | GI50 (HT-29): 37.9 nM | TGI (HT-29): 39.1 nM | CC50 (HT-29): 60.9 nM | TGI (LoVo [3]): 22.9 nM | CC50 (LoVo [3]): 34.4 nM | GI50 (LoVo [4]): 29.5 nM | TGI (LoVo [4]): 29 nM | CC50 (LoVo [4]): 148 nM | GI50 (HeLa): 71.6 nM | TGI (HeLa): 94.6 nM | CC50 (HeLa): 220 nM | GI50 [5]: 77.5 nM | LC50 (concentration giving 50% net cell kill) [5]: 205 nM | TGI [5]: 91.7 nM
